Results from ChEMBL document CHEMBL4359917, “Design, synthesis, and biological evaluation of novel benzodiazepine derivatives as anticancer agents through inhibition of tubulin polymerization in vitro and in vivo” (Eur J Med Chem, 2019).

Experiments:
[1] = system: A549; assay: Induction of apoptosis in human A549 cells assessed as live cells at 1 nM after 24 hrs by annexin V-FITC/propidium iodide staining based flow cytometry (reference value: 99.75 %); type: functional
In short: (§1)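 A549 cells treated at 1, 5 or 10 nM for 24 or 48 h, then analysed by flow cytometry. Quadrants: upper left necrotic, upper right late apoptotic, bottom left live, bottom right early apoptotic. Three experiments; representative results shown.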

[2] = system: A549; assay: Induction of apoptosis in human A549 cells assessed as early apoptotic cells at 5 nM after 24 hrs by annexin V-FITC/propidium iodide staining based flow cytometry (reference value: 0.19 %); type: functional; in short: as §1
[3] = Metabolic stability in Sprague-Dawley rat liver microsomes assessed as parent compound remaining after 90 mins in presence of NADPH by HPLC-UV-MS analysis; type: ADME, Microsome; conditions: read-out: Stability
In short: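 Compound incubated with rat liver microsomes in buffer containing an NADPH regenerating system. Percentage of parent remaining was determined at time points up to 180 min, and half-life was derived.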

[4] = system: A549; assay: Induction of apoptosis in human A549 cells assessed as live cells at 10 nM after 48 hrs by annexin V-FITC/propidium iodide staining based flow cytometry (reference value: 99.75 %); type: functional; in short: as §1
[5] = system: A549; assay: Induction of apoptosis in human A549 cells assessed as live cells at 5 nM after 48 hrs by annexin V-FITC/propidium iodide staining based flow cytometry (reference value: 99.75 %); type: functional; in short: as §1
[6] = in vitro; conditions: Sprague-Dawley, rat, liver microsomes
[7] = system: A549; assay: Cell cycle arrest in human A549 cells assessed as increase in cell accumulation at G2/M phase at 1 to 10 nM by RNase/propidium iodide staining based flow cytometry analysis; type: functional; conditions: TDE = time-dependent effect
[8] = system: A549; assay: Induction of apoptosis in human A549 cells assessed as necrotic cells at 1 nM after 48 hrs by annexin V-FITC/propidium iodide staining based flow cytometry (reference value: 0.03 %); type: functional; in short: as §1
[9] = system: A549; assay: Cell cycle arrest in human A549 cells assessed as increase in cell accumulation at G2/M phase measured after 24 to 48 hrs by RNase/propidium iodide staining based flow cytometry analysis; type: functional
[10] = system: MDA-MB-231; assay: Antiproliferative activity against human MDA-MB-231 cells assessed as cell growth inhibition measured after 48 hrs by MTT assay; type: functional, cell-based; conditions: MDA-MB-231, 48 h
In short: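 Cancer cell lines exposed to compounds for 48 h; viability read by MTT assay. IC50 reported as mean ± SD from at least three independent experiments.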

[11] = system: A549; assay: Induction of apoptosis in human A549 cells assessed as necrotic cells at 10 nM after 24 hrs by annexin V-FITC/propidium iodide staining based flow cytometry (reference value: 0.03 %); type: functional; in short: as §1

`COc1ccc2c(c1O)NC(=O)CN=C2c1cc(OC)c(OC)c([Se]C)c1` showed an Activity [1] of 94.08%, an Activity [2] of 13.15% and a remaining at 1.5 h [3] of 75.9%. It also gave an Activity [4] of 11.84%, an Activity [5] of 57.32% and a remaining at 3 h [6] of 50.4%. For the same compound, the Activity [7] was “Tde”, the Activity [8] was 0.28% and the Activity [9] was “Dose-dependent effect”. For the same compound, the IC50 [10] was 15.5 nM and the Activity [11] was 0.09%.
